The source of these data is ChEMBL document CHEMBL3525975, “Acetylenic linkers in lead compounds: a study of the stability of the propargyl-linked antifolates” (Drug Metab Dispos, 2012).

≈ marks a conversion by molar mass, not a printed value.

Data set [1] is described as follows: Kinetic solubility of the compound. Format: physicochemical. The conditions noted are these: read-out: Kinetic_solubility. The procedure, abridged:
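20 or 40 mM DMSO stocks diluted into filtered water with or without 200 μg/ml methylcellulose. Centrifuged, held 30 min at room temperature, then reversed-phase HPLC (50% ACN / 50 mM potassium phosphate pH 7.0, isocratic). Solubility taken as the highest concentration where absorbance stays linear with log concentration.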

The target in a further data set is Dihydrofolate reductase (Staphylococcus aureus, UniProt P0A017). The data set is described as follows: Inhibition of Staphylococcus aureus DHFR assessed as reduction in rate of NADPH consumption. The method, boiled down: (§1)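 DHFR activity followed as NADPH consumption at 340 nm over 5 min. Pure enzyme at limiting concentration, 100 μM NADPH, 1 mM dihydrofolate. Buffer: 50 mM KCl, 10 mM 2-mercaptoethanol, 0.5 mM EDTA, 1 mg/ml BSA. Run in triplicate.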
Sequence of Dihydrofolate reductase (P0A017 whole entry): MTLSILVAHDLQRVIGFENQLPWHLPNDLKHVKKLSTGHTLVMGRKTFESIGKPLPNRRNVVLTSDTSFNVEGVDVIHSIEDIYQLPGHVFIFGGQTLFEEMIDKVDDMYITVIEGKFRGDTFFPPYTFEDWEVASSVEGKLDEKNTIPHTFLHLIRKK

Data set [2] is described as follows: Drug metabolism in mouse liver microsomes assessed as 4-(3-(4-(2,4-diamino-6-methylpyrimidin-5-yl)but-3-yn-2-yl)-5-methoxyphenyl)pyridine 1-oxide at 10 ug/ml by LC-MS/MS method. Format: ADME. The method, boiled down:
(§2)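 Compound at 10 μg/ml incubated 2 h with mouse liver microsomes (0.5 mg/ml protein, 37°C) in 0.1 M potassium phosphate pH 7.4 with 200 μg/ml HPMC and an NADPH-regenerating system. Controls were DMSO alone and reactions quenched with ACN immediately after adding microsomes. Reactions were stopped with equal volume ice-cold ACN, centrifuged, solid-phase purified and analysed by LC-MS/MS. Metabolite share = metabolite AUC / total metabolite AUC in the same injection.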

The nature of data set [3]: Stability in pH 1.2 simulated gastric fluid at 5 ug/ml after 24 hrs at 37 degC by reverse phase HPLC method. The conditions noted are these: simulated gi fluid, pH 1.2, 24 h. Format: ADME. The method, boiled down: (§3)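 Compounds incubated 24 h at 37°C in the stated fluid containing 200 μg/ml HPMC. Samples taken before and after incubation, quenched with equal volume ice-cold ACN, centrifuged and the supernatant run on reversed-phase HPLC. Stability = AUC after / AUC before incubation.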

The nature of data set [4]: Stability in mouse liver microsomes assessed as parent compound remaining at 5 ug/ml after 1 hr at 37 degC by reverse phase HPLC method. Format: ADME. Particulars: read-out: Stability. The method, boiled down: (§4)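 Mouse liver microsomes (0.5 mg/ml) in 0.1 M potassium phosphate pH 7.4 with 200 μg/ml HPMC, 37°C. NADPH-regenerating system: 1.3 mM NADP+, 3.3 mM glucose 6-phosphate, 0.5 U/ml G6P dehydrogenase, 3.3 mM MgCl2. Final compound concentration 5 μg/ml; start by adding microsomes. Controls: DMSO, and compound without microsomes. Quench with ice-cold ACN, solid-phase cleanup, reversed-phase HPLC. Result is percent parent remaining vs pre-incubation. Half-life from the single time point, assuming first-order kinetics.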

A short description of data set [5]: Stability in water at 5 ug/ml after 24 hrs at 37 degC by reverse phase HPLC method. Format: physicochemical. The conditions noted are these: buffer. The method, boiled down: as §3
Data set [6] in a line: Drug metabolism in mouse liver microsomes assessed as 3-(4-(2,4-diamino-6-methylpyrimidin-5-yl)but-3-yn-2-yl)-5-(pyridin-4-yl)phenol formation at 10 ug/ml by LC-MS/MS method. It counts as ADME. The method, boiled down:
as §2

The nature of data set [7]: Half life in mouse liver microsomes at 5 ug/ml at 37 degC by reverse phase HPLC method. Format: ADME. The method, boiled down:
as §4

Data set [8] is described as follows: Stability in pH 7.4 simulated intestinal fluid at 5 ug/ml after 24 hrs at 37 degC by reverse phase HPLC method. Particulars: simulated gi fluid, pH 7.4, 24 h. It counts as ADME. The procedure, abridged:
as §3

Data set [9] is described as follows: Drug metabolism in mouse liver microsomes assessed as demethylation at 5 ug/ml after 1 hr at 37 degC by reverse phase HPLC method. Format: ADME.
Data set [10] can be described thus: Drug metabolism in mouse liver microsomes assessed as 4-(3-(4-(2,4-diamino-6-ethylpyrimidin-5-yl)but-3-yn-2-yl)-5-methoxyphenyl)pyridine 1-oxide formation at 10 ug/ml by LC-MS/MS method. Format: ADME. The procedure, abridged:
as §2

A short description of data set [11]: Drug metabolism in mouse liver microsomes assessed as 3-(4-(2,4-diamino-6-ethylpyrimidin-5-yl)but-3-yn-2-yl)-5-(pyridin-4-yl)phenol formation at 10 ug/ml by LC-MS/MS method. It counts as ADME. The method, boiled down:
as §2

The nature of data set [12]: Drug metabolism in mouse liver microsomes assessed as 2-(3-(2,4-diamino-6-ethylpyrimidin-5-yl)prop-2-ynyl)-4-(pyridin-4-yl)phenol formation at 10 ug/ml by LC-MS/MS method. Format: ADME. The procedure, abridged:
as §2

Data set [13] is described as follows: Drug metabolism in mouse liver microsomes assessed as 4-(3-(3-(2,4-diamino-6-ethylpyrimidin-5-yl)prop-2-ynyl)-4-methoxyphenyl)pyridine 1-oxide formation at 10 ug/ml by LC-MS/MS method. Format: ADME. The procedure, abridged: as §2
The test system of data set [14] is Liver. In words: Drug level in mouse liver microsomes treated with 10 ug/ml 5-(3-(3-methoxy-5-(pyridin-4-yl)phenyl)but-1-ynyl)-6-methylpyrimidine-2,4-diamine by LC-MS/MS method. It counts as ADME. The method, boiled down: as §2
Data set [15] deals with Liver. In words: Drug level in mouse liver microsomes treated with 10 ug/ml 6-ethyl-5-(3-(3-methoxy-5-(pyridin-4-yl)phenyl)prop-1-ynyl)pyrimidine-2,4-diamine by LC-MS/MS method. Format: ADME. The method, boiled down:
as §2

Data set [16] has as its system Liver. In words: Drug level in mouse liver microsomes treated with 10 ug/ml 6-ethyl-5-(3-(3-methoxy-5-(pyridin-4-yl)phenyl)but-1-ynyl)pyrimidine-2,4-diamine by LC-MS/MS method. It counts as ADME. The procedure, abridged:
as §2

Data set [17] relates to Liver. In words: Drug level in mouse liver microsomes treated with 10 ug/ml 6-ethyl-5-(3-(2-methoxy-5-(pyridin-4-yl)phenyl)prop-1-ynyl)pyrimidine-2,4-diamine by LC-MS/MS method. Format: ADME. The procedure, abridged:
as §2

A short description of data set [18]: Drug metabolism in mouse liver microsomes assessed as 4-(3-(4-(2,4-diamino-6-ethylpyrimidin-5-yl)but-3-yn-2-yl)-4-methoxyphenyl)pyridine 1-oxide formation at 10 ug/ml by LC-MS/MS method. It counts as ADME. The method, boiled down: as §2
Data set [19] can be described thus: Drug metabolism in mouse liver microsomes assessed as 2-(4-(2,4-diamino-6-ethylpyrimidin-5-yl)but-3-yn-2-yl)-4-(pyridin-4-yl)phenol formation at 10 ug/ml by LC-MS/MS method. It counts as ADME. The procedure, abridged: as §2
The test system of data set [20] is Liver. The data set is described as follows: Drug level in mouse liver microsomes treated with 10 ug/ml 6-ethyl-5-(3-(2-methoxy-5-(pyridin-4-yl)phenyl)but-1-ynyl)pyrimidine-2,4-diamine by LC-MS/MS method. Format: ADME. The procedure, abridged: as §2
Another data set deals with Staphylococcus aureus. The data set is described as follows: Antimicrobial activity against Staphylococcus aureus. Format: functional.
Data set [21] can be described thus: Inhibition of Candida glabrata DHFR. On the set-up: species or system Nakaseomyces glabratus. The method, boiled down:
as §1

With `COc1cc(C(C)C#Cc2c(C)nc(N)nc2N)cc(N2CCOCC2)c1` (configuration not stated), the solubility kinetic in data set [1] was > 80 µg/mL.

Regarding `CCc1nc(N)nc(N)c1C#CC(C)c1cc(OC)cc(N2CCOCC2)c1` (configuration not stated), in [1], the solubility kinetic is > 80 µg/mL. The IC50 at Dihydrofolate reductase was 26 nM.

Regarding `COc1cc(-c2ccncc2)cc(C(C)C#Cc2c(C)nc(N)nc2N)c1` (configuration not stated), the Drug metabolism result in data set [2] is “metabolite_detected”; in data set [6] it was “metabolite_detected”; in data set [9], 15.9%. Also, the Stability entry in [3], in [5] and in data set [8] was “Stable” each time. In addition, the remaining at 1 h, 5 ug/ml in [4] stood at 33.7%. In data set [7], this compound showed a half-life at 5 ug/ml of 38 min.

Regarding `CCc1nc(N)nc(N)c1C#CC(C)c1cc(OC)cc(-c2ccncc2)c1` (configuration not stated), the Stability entry in data set [3], in data set [5] and in data set [8] was “Stable” throughout. Besides, the remaining at 1 h, 5 ug/ml in data set [4] came to 29.2%. Moreover, the Drug metabolism entry in data set [10] is on record as “metabolite_detected”; in data set [11], “metabolite_detected”; in data set [9], 28%. This compound also returned a half-life at 5 ug/ml in [7] of 34 min.

In the case of `CCc1nc(N)nc(N)c1C#CCc1cc(OC)cc(-c2ccncc2)c1`, the Stability entry in data set [3], in data set [5] and in [8] was “Stable” each time. In [4], the remaining at 1 h, 5 ug/ml came out at 0%. The half-life at 5 ug/ml in data set [7] was < 10 min. Besides, in [9], the Drug metabolism came to 6.3%.

Regarding `CCc1nc(N)nc(N)c1C#CCc1cc(-c2ccncc2)ccc1OC`, the Stability result in data set [3], in data set [5] and in [8] was “Stable” in each case. Besides, in data set [4], the remaining at 1 h, 5 ug/ml amounted to 26.5%. In addition, the Drug metabolism entry was “metabolite_detected” in [12], “metabolite_detected” in data set [13] and 19.7% in data set [9]. In data set [7], this compound had a half-life at 5 ug/ml of 31 min.

Consider `Cc1nc(N)nc(N)c1C#CC(C)c1cc(O)cc(-c2ccncc2)c1` (configuration not stated), for which, in the data set with Liver [14], the Drug metabolism entry is “metabolite_detected”.

Turning to `CCc1nc(N)nc(N)c1C#CCc1cc(OC)cc(-c2cc[n+]([O-])cc2)c1`, in the data set on Liver [15], the Drug metabolism result was “metabolite_detected”.

Take `CCc1nc(N)nc(N)c1C#CCc1cc(O)cc(-c2ccncc2)c1`: in the data set with Liver [15], the Drug metabolism result was “metabolite_detected”.

For the compound `CCc1nc(N)nc(N)c1C#CC(C)c1cc(OC)cc(-c2cc[n+]([O-])cc2)c1` (configuration not stated), the Drug metabolism result in the data set on Liver [16] is listed as “metabolite_detected”.

As to `CCc1nc(N)nc(N)c1C#CCc1cc(-c2ccncc2)ccc1O`, in the data set with Liver [17], the Drug metabolism result is reported as “metabolite_detected”.

As for `CCc1nc(N)nc(N)c1C#CC(C)c1cc(O)cc(-c2ccncc2)c1` (configuration not stated), the Drug metabolism result with Liver [16] was “metabolite_detected”.

Consider `CCc1nc(N)nc(N)c1C#CC(C)c1cc(-c2ccncc2)ccc1OC` (configuration not stated), for which the Drug metabolism result in data set [18] and in [19] was “metabolite_detected” in each case. Moreover, the half-life at 5 ug/ml in [7] amounted to 65 min.

As to `CCc1nc(N)nc(N)c1C#CC(C)c1cc(-c2cc[n+]([O-])cc2)ccc1OC` (configuration not stated), at Dihydrofolate reductase, the IC50 amounted to 45 nM. Besides, the Drug metabolism entry with Liver [20] is “metabolite_detected”.

As to `COc1cc(C(C)C#Cc2c(C)nc(N)nc2N)cc(N2CCNCC2)c1` (configuration not stated), the solubility kinetic in data set [1] was determined as 60 µg/mL (≈ 164 µM). Besides, the half-inhibitory concentration (IC50) on Dihydrofolate reductase was 130 nM. The compound further yielded a minimum inhibitory concentration (MIC) with Staphylococcus aureus of 91.5 µg/mL (≈ 250 µM).

Take `COc1cc(-c2cc[n+]([O-])cc2)cc(C(C)C#Cc2c(C)nc(N)nc2N)c1` (configuration not stated): in the data set on Liver [14], the Drug metabolism result is reported as “metabolite_detected”.

`COc1cc(-c2ccccc2)cc(C(C)C#Cc2c(C)nc(N)nc2N)c1` (configuration not stated): in data set [1], the solubility kinetic came to 20 µg/mL (≈ 55.8 µM). Moreover, the half-inhibitory concentration (IC50) at Dihydrofolate reductase amounted to 61 nM. The MIC in the data set with Staphylococcus aureus was 0.72 µg/mL (≈ 2.01 µM).

Compound `COc1cc(-c2cc(C)cc(C)c2)cc(C(C)C#Cc2c(C)nc(N)nc2N)c1` (configuration not stated) came in with an IC50 in [21] of 0.5 nM.
